This note sets out measurements from ChEMBL document CHEMBL1759883, “Synthesis and biological evaluation of indazole derivatives” (Eur J Med Chem, 2011).

pIC50: −log10 of the molar value.

The target of assay [1] is Nitric oxide synthase 1 (Rattus norvegicus) (UniProt P29476). The experiment in a line: Inhibition of nNOS in untreated Wistar rat striata assessed as inhibition of [3H]L-arginine to [3H]L-citrulline conversion at 1 mM by liquid scintillation counting.
Assay [2] has as its target Nitric oxide synthase, inducible (Rattus norvegicus) (UniProt Q06518). As to the kind of experiment: Inhibition of iNOS in LPS-stimulated Wistar rat lung assessed as inhibition of [3H]L-arginine to [3H]L-citrulline conversion at 1 mM by liquid scintillation counting. In short, it runs like this:
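Lungs from male Wistar rats (220–250 g) taken 6 h after i.v. LPS (10 mg/kg in saline), homogenized in Tris buffer pH 7.6 with protease inhibitors, and spun at 2500g. The supernatant was incubated 30 min at 37 °C with 10 µM L-arginine plus 40 nM L-³H-arginine, cofactors, 0.75 mM NADPH (final) and 10 mM EDTA. ³H-citrulline was isolated on Dowex-50W; compounds at 1 mM.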

A further assay concerns the target Nitric oxide synthase 1 (Rattus norvegicus, UniProt P29476). The experiment in a line: Inhibition of nNOS in untreated Wistar rat striata assessed as inhibition of [3H]L-arginine to [3H]L-citrulline conversion by liquid scintillation counting.
The species entered for the next assay is Rattus norvegicus. As to the kind of experiment: Selectivity ratio of inhibition of iNOS in Wistar rat lung to inhibition of nNOS in Wistar rat striata.

Nitric oxide synthase 1 (Rattus norvegicus), sequence (P29476 whole entry): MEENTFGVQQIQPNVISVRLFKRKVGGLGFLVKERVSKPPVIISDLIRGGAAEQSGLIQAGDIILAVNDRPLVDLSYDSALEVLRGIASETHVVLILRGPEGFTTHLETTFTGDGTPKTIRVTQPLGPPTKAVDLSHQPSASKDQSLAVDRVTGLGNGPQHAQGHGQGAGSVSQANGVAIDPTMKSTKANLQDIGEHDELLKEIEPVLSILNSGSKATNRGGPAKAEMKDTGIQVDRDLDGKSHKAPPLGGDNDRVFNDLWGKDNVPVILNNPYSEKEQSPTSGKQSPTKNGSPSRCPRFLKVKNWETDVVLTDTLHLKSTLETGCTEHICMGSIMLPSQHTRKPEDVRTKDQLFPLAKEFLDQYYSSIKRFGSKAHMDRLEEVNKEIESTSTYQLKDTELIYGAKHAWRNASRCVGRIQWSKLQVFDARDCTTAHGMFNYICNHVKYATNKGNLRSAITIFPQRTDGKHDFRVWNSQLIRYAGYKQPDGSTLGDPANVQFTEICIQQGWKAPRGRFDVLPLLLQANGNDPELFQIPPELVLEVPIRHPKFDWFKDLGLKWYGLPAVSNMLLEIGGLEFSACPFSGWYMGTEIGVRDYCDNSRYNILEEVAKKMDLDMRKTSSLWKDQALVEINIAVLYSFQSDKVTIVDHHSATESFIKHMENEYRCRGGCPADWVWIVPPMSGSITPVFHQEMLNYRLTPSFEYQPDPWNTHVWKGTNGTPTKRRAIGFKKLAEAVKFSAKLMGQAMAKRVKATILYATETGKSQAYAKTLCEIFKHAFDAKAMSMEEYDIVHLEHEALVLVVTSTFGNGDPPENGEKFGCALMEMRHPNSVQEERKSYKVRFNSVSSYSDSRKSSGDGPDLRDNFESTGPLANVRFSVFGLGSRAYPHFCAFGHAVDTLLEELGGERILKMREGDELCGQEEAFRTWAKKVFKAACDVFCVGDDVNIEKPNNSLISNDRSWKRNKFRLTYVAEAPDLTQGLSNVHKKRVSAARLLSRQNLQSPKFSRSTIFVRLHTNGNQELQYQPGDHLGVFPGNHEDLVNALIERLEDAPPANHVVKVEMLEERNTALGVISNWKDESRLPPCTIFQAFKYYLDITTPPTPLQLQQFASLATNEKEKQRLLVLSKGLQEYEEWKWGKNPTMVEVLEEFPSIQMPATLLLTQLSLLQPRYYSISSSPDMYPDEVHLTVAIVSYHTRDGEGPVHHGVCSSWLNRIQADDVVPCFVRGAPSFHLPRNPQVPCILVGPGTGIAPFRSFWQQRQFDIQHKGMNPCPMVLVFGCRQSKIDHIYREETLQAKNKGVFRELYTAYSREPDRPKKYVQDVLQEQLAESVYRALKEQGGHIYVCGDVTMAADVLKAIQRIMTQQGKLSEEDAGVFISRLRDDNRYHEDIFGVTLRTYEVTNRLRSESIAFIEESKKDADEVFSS
Nitric oxide synthase, inducible (Rattus norvegicus), sequence (Q06518 whole entry): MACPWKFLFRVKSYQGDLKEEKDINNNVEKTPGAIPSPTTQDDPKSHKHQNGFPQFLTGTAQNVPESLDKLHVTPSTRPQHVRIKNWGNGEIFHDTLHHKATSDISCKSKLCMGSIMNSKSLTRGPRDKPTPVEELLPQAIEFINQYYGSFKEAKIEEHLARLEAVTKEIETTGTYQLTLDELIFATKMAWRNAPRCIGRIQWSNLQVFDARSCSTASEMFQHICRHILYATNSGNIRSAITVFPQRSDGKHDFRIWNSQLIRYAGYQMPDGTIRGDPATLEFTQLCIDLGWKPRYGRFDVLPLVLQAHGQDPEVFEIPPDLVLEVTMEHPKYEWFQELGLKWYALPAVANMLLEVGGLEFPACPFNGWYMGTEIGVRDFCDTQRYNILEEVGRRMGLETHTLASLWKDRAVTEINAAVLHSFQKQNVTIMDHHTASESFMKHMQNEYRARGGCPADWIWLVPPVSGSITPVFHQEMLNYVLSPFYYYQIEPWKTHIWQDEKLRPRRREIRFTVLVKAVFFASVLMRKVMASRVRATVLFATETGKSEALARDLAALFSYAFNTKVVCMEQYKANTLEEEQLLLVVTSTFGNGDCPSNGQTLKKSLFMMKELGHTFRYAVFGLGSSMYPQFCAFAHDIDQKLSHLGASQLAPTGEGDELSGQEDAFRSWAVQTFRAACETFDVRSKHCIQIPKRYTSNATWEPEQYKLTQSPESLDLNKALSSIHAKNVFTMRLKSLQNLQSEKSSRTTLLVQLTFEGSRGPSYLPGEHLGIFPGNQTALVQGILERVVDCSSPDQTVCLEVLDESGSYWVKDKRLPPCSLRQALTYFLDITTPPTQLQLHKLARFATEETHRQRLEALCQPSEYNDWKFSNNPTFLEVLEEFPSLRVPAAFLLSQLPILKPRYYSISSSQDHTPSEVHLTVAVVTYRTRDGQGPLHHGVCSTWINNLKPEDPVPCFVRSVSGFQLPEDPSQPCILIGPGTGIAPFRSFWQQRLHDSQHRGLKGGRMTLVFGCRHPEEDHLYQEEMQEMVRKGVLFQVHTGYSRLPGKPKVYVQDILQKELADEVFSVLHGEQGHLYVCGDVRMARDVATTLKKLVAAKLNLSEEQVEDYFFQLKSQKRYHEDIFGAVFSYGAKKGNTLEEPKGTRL
Nitric oxide synthase 1, sequence (P29476 whole entry): as the sequence (P29476 whole entry) above

On to `Cc1n[nH]c2cc(F)cc(F)c12`, for which the inhibition came out at 52.1% in assay [1] and 74.3% in assay [2].
For `c1ccc2[nH]ncc2c1`, in that order: 11.2% and 45%.
With `CCc1n[nH]c2ccccc12`, the inhibition in assay [1] was 18.8%.
As to `O=c1[nH][nH]c2ccccc12`, the pIC50 on Nitric oxide synthase 1 was less than 3.00.
Take `COc1cccc2c[nH]nc12`: the inhibition in assay [2] came to 70%.
Turning to `CCOC(=O)c1c(F)c(F)c2[nH]nc(O)c2c1F`, the values for the inhibition in assay [1] and in assay [2] were 2.5% and 51.8%, respectively.
Turning to `N#Cc1cccc2cn[nH]c12`, the values for the inhibition in assay [1] and in assay [2] were 88% and 80%, respectively.
In the case of `Oc1n[nH]c2cc(F)cc(F)c12`, the inhibition in assay [1] was found to be 11.1%; in assay [2], 48.1%.
Turning to `Cc1n[nH]c2c(F)c(F)c([N+](=O)[O-])cc12`, the inhibition in assay [1] was found to be 85.4%; in assay [2], 95.6%.
Regarding `O=C(O)c1c(F)c(F)c2[nH]nc(O)c2c1F`, the inhibition in assay [1] stood at 12.1%; in assay [2] it was 16.3%.
In the case of `O=C(O)c1c(F)c(F)c(F)c2[nH]nc(O)c12`, the inhibition in assay [1] was found to be 1.8%; in assay [2], 62.6%. In the assay filed under Rattus norvegicus, the Ratio was found to be 35.
As to `COC(=O)c1c(F)c(F)c2[nH]nc(O)c2c1F`, the values for the inhibition in assay [1] and in assay [2] were 13.3% and 48.9%, respectively.
`O=C(O)c1c(F)c(F)c2c(O)n[nH]c2c1F`: the results for the inhibition in assay [1] and in assay [2] were 5.4% and 42%, respectively.
On to `CCOC(=O)c1c(F)c(F)c(F)c2[nH]nc(O)c12`, for which the figures for the inhibition in assay [1] and in assay [2] were 1.2% and 38.7%, respectively.
As to `COC(=O)c1c(F)c(F)c(F)c2[nH]nc(O)c12`, the inhibition in assay [1] came to 6.3%; in assay [2], 22.6%.
Regarding `Fc1c(F)c(F)c2[nH]ncc2c1F`, the inhibition was determined as 43.3% in assay [1] and 98.7% in assay [2]. In the assay listed under Rattus norvegicus, the Ratio was found to be 2.
The like results for `O=[N+]([O-])c1c(F)cc(F)c2c(O)n[nH]c12` were, in that order, 14.9%, 91% and 6.
Take `Oc1n[nH]c2ccccc12`: the values for the inhibition in assay [1] and in assay [2] were 31.4% and 55.1%, respectively.
With `Cc1n[nH]c2ccccc12`, the inhibition came to 33.7% in assay [1] and 77.4% in assay [2].
As for `COC(=O)c1c(F)c(F)c2c(O)n[nH]c2c1F`, the inhibition was determined as 19.7% in assay [1] and 46.2% in assay [2].
`Fc1c(F)c(F)c(-c2n[nH]c3c(F)c(F)c(F)c(F)c23)c(F)c1F`: the Ratio in the assay filed under Rattus norvegicus stood at 10.
As for `Oc1n[nH]c2c(F)c(F)ccc12`, the inhibition was 57.1% in assay [1] and 89.1% in assay [2].
`O=C(O)c1c(F)c(F)c(F)c2c(O)n[nH]c12`: the inhibition was found to be 11.1% in assay [1] and 40.7% in assay [2].
For `CCOC(=O)c1c(F)c(F)c2c(O)n[nH]c2c1F`, the inhibition in assay [1] worked out at 10.2%; in assay [2], 53.5%.
The like results for `Cc1n[nH]c2c([N+](=O)[O-])c(F)cc(F)c12` were, in that order, 90% and 92%.
The like results for `COC(=O)c1c(F)c(F)c(F)c2c(O)n[nH]c12` were, in that order, 5.1% and 49.6%.
As to `O=[N+]([O-])c1cccc2c(O)n[nH]c12`, the inhibition in assay [1] was determined as 18.9%; in assay [2] it was 8.2%.
For `CCOC(=O)c1c(F)c(F)c(F)c2c(O)n[nH]c12`, in that order: 5.6% and 43.7%.
For `FC(F)(F)c1n[nH]c2ccccc12`, in that order: 69.9% and 80.1%.
Turning to `Cc1n[nH]c2c(F)c(F)ccc12`, the inhibition is 58.4% in assay [1] and 69.2% in assay [2].

For orientation: inhibition means how much of the control response was suppressed. One may read the pIC50 as −log10 of the IC50, conventionally taken in molar units.
